Measured values: PMC4148169 (Journal of Medicinal Chemistry, 2014)
Counter-ions that a name gives are not always drawn. Like-named read-outs stand apart in the source and are kept apart here. Values belong to the compound of their own block, whether it stands above or below them.

Key:
[1] = cited from earlier work
[2] = Solubility in oral dosing vehicles; assay type: physicochemical; conditions: oral dosing vehicle
2C9 = conditions: read-out: IC50 toward 2C9; cited from earlier work
human 3A4 = conditions: cited from earlier work
Single dose PK = assay type: in vivo; conditions: female, Swiss Webster, mouse, plasma, po, 50 mg/kg
How it was run: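 Eight-week-old female Swiss Webster mice were given one oral gavage dose of 50 mg/kg, formulated at 10 mg/mL in 20% solutol/80% water. Nine mice were dosed, with n = 3 plasma samples at about 0.25, 0.5, 1, 2, 4, 6, 8, 12 and 24 h. Plasma protein was precipitated with 5 volumes of acetonitrile and filtered through 0.2 μm, then quantified by LC-MS/MS.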

CYP3A4 = CYP3A4 (Homo sapiens, UniProt P08684); experiment: CYP inhibition in human liver microsomes, 3A4; assay type: in vitro ADME
CYP3A4, sequence (P08684 whole entry): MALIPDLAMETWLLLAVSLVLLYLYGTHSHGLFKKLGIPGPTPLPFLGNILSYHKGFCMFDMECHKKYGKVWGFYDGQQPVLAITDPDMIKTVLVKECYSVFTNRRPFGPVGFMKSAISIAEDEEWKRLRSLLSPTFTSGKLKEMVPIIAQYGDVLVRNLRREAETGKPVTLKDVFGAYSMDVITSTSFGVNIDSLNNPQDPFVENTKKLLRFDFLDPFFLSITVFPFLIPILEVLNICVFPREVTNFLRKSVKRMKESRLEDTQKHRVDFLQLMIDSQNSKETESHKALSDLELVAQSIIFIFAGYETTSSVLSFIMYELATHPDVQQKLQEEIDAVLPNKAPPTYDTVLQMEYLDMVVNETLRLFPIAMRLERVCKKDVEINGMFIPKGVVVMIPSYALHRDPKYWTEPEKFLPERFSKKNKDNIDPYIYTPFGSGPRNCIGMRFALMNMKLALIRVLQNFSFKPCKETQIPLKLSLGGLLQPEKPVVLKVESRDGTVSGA

CYP1A2 = target: T1, CYP1A2 (Homo sapiens, UniProt P05177); experiment: CYP inhibition in human liver microsomes, 1A2; assay type: in vitro ADME
T1 sequence (P05177 1-516): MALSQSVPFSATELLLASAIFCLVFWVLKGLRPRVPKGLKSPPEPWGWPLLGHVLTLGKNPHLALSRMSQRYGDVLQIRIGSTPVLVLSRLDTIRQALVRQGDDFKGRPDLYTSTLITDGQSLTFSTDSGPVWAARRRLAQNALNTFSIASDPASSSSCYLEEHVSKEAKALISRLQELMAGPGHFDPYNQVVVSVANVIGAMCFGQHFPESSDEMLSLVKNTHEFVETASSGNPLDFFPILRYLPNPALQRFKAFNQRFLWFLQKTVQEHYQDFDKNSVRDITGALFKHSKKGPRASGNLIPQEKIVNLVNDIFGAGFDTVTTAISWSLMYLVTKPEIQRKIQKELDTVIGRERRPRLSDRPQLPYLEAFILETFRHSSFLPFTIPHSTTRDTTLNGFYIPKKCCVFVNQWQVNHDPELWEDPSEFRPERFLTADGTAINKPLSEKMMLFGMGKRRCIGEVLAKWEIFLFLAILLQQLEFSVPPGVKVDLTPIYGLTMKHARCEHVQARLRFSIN

CYP2D6 = CYP2D6 (Homo sapiens, UniProt P10635); experiment: CYP inhibition in human liver microsomes, 2D6; assay type: in vitro ADME
CYP2D6, sequence (P10635 whole entry): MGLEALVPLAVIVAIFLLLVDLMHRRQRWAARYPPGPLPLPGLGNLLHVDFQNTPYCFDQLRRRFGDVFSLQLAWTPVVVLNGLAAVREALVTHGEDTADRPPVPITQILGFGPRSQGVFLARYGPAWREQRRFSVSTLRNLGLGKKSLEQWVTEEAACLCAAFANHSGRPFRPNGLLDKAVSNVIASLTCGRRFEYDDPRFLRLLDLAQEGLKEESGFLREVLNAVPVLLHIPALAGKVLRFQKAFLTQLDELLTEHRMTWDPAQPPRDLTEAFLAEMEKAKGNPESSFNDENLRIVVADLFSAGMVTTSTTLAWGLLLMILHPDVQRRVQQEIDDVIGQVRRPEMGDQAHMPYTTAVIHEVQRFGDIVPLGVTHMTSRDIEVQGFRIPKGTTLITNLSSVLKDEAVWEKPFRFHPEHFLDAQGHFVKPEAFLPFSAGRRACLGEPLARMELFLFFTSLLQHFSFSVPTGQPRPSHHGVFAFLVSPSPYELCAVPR

T. cruzi Y luc strain = assay type: in vivo, Trypanosoma cruzi; conditions: posaconazole 20 mg/kg, ip, bid, 4 days; two independent experiments (A, B)
CYP2C9 = CYP2C9 (Homo sapiens, UniProt P11712); experiment: CYP inhibition in human liver microsomes, 2C9; assay type: in vitro ADME
CYP2C9, sequence (P11712 whole entry): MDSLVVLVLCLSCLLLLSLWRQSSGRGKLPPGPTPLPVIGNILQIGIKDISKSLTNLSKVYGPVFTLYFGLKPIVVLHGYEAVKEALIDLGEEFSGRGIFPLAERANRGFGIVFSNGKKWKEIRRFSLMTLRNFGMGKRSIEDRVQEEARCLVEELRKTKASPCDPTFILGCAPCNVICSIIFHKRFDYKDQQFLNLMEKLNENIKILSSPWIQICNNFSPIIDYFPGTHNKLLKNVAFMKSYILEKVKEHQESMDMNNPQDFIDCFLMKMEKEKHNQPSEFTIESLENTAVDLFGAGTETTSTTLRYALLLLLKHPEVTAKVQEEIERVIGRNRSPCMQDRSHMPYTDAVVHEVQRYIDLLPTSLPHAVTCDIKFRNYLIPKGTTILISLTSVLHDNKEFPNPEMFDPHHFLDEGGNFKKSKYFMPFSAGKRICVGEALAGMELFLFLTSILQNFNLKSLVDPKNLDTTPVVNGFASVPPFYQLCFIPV

[3] = read-out: IC50 against human 3A4, ref 35
[4] = read-out: IC50 against human 3A4, ref 67

Structure (SMILES): CCO.C[C@@H](c1nc(-c2ccc(C#N)cc2)cs1)[C@@](Cn1cncn1)(OCOP(=O)(O)O)c1ccc(F)cc1F.NCCCC[C@H](N)C(=O)O [E1224]
half-life in humans [1]: measured in days

Structure (SMILES): O=C([C@@H](c1ccc(Cl)cc1)c1cccnc1)N1CCN(c2ccc(C(F)(F)F)cc2)CC1 [EPL-BS1246]
IC50 (2C9): 8 to 9 µM | IC50 (human 3A4; read-out: IC50 toward 3A4): ≥ 20 µM

Structure (SMILES): CC(=O)N1CCN(c2ccc(OCC3COC(Cn4ccnc4)(c4ccc(Cl)cc4Cl)O3)cc2)CC1 (stereo not shown) [ketoconazole]
IC50 (human 3A4; [3]): 0.04 µM | IC50 (human 3A4; [4]): 0.008 µM

Structure (SMILES): O=C(N[C@H](Cc1c[nH]c2ccccc12)C(=O)Nc1ccncc1)c1ccc(-c2ccc(F)c(F)c2)cc1F [compound 2, (R)-N-(3-(1H-Indol-3-yl)-1-oxo-1-(pyridin-4-ylamino)propan-2-yl)-3,3′,4′-trifluoro-[1,1′-biphenyl]-4-carboxamide]
half-life (Single dose PK): < 3.3 h

More lines, main results first:

solubility in 20% HPβCD [2]: fully soluble
Structure (SMILES): O=C(N[C@H](Cc1c[nH]c2ccccc12)C(=O)Nc1ccncc1)c1ccc(-c2ccc(F)c(Cl)c2)cc1F [compound 7, (R)-N-(3-(1H-Indol-3-yl)-1-oxo-1-(pyridin-4-ylamino)propan-2-yl)-3′-chloro-3,4′-difluoro-[1,1′-biphenyl]-4-carboxamide hydrochloride]

half-life (Single dose PK): < 3.3 h
Structure (SMILES): O=C(N[C@H](Cc1c[nH]c2ccccc12)C(=O)Nc1ccncc1)c1ccc(-c2ccc(F)c(C(F)(F)F)c2)cc1F [compound 6, (R)-N-(3-(1H-Indol-3-yl)-1-oxo-1-(pyridin-4-ylamino)propan-2-yl)-3,4′-difluoro-3′-(trifluoromethyl)-[1,1′-biphenyl]-4-carboxamide]

inhibition at 1 µM (CYP3A4): 68% | inhibition at 1 µM (CYP1A2): -11% | inhibition at 1 µM (CYP2D6): -9% | inhibition at 1 µM (CYP2C9): -3%
Structure (SMILES): CC[C@@H]([C@H](C)O)n1ncn(-c2ccc(N3CCN(c4ccc(OC[C@@H]5CO[C@@](Cn6cncn6)(c6ccc(F)cc6F)C5)cc4)CC3)cc2)c1=O [Posaconazole]
IC50 (human 3A4; [3]): 0.35 µM | IC50 (human 3A4; [4]): 0.12 µM | inhibition of parasitemia, positive control (T. cruzi Y luc strain): 94–99% | half-life in humans [1]: measured in days
